Consider 14 compounds from ChEMBL document CHEMBL3997768, “The synthesis and antistaphylococcal activity of dehydroabietic acid derivatives: modifications at C12 and C7” (2017).

Values after ≈ are worked out from the molar mass of the structure shown. Active and inactive are the calls of the source. No rule for the calls is given here. Some results are limits rather than exact numbers.

What all share (type): functional
Assay [1] deals with Staphylococcus aureus. Kind of assay: Antibacterial activity against gentamicin-resistant Staphylococcus aureus NRS-108 after 18 hrs by two fold serial dilution method. As to conditions: NRS-108, 18 h. A digest of the protocol:
(§1)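 Strains grown overnight at 37 °C in TSB without antibiotic. Cultures were diluted 1000-fold, grown at 37 °C for 2–3 h to A600 0.6, then diluted 1:400 in fresh TSB. Equal volumes of bacteria and two-fold serial DMSO dilutions (final 0.39–50) were mixed. A600 was read after 18 h. MIC was the lowest concentration inhibiting growth. Run in triplicate, with vancomycin and tetracycline controls.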

Assay [2] relates to Staphylococcus aureus. Kind of assay: Antibacterial activity against Staphylococcus aureus Newman after 18 hrs by two fold serial dilution method. A digest of the protocol:
(§2)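 Strains were grown overnight at 37 °C in TSB without antibiotic, diluted 1000-fold, and grown 2–3 h to A600 0.6. They were then diluted 1:400 in fresh TSB. Compounds in DMSO were two-fold serially diluted to a final 0.39–50 and mixed with an equal volume of bacteria. A600 was read after 18 h. MIC is the lowest concentration inhibiting growth. Triplicate; vancomycin and tetracycline were positive controls.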

The subject of assay [3] is Staphylococcus aureus. Briefly: Antibacterial activity against aminoglycosides/tetracycline-resistant Staphylococcus aureus NRS-1 after 18 hrs by two fold serial dilution method. As to conditions: NRS-1, 18 h. A digest of the protocol: as §1
In assay [4] the test system is Staphylococcus aureus. Briefly: Antibacterial activity against linezolid-resistant Staphylococcus aureus NRS-271 containing phage type E-MRSA after 18 hrs by two fold serial dilution method. As to conditions: NRS-271, 18 h. A digest of the protocol: as §1
In a further assay the test system is Escherichia coli. Briefly: Antibacterial activity against Escherichia coli AB1157 at 50 ug/ml after 18 hrs by two fold serial dilution method. In short, it runs like this:
as §2

For assay [5], the system named is Staphylococcus aureus. Kind of assay: Antibacterial activity against oxacillin/tetracycline-resistant Staphylococcus aureus NRS-100 after 18 hrs by two fold serial dilution method. Conditions: NRS-100, 18 h. In short, it runs like this:
as §1

The test system of assay [6] is Staphylococcus aureus. Briefly: Antibacterial activity against erythromycin-resistant Staphylococcus aureus NRS-70 after 18 hrs by two fold serial dilution method. Conditions: NRS-70, 18 h. In short, it runs like this: as §1

`CC(C)c1cc2c(cc1Br)[C@@]1(C)CCC[C@@](C)(C(=O)O)[C@@H]1C/C2=N\OCCNC(=O)c1cccc(C(F)(F)F)c1`: the MIC against Staphylococcus aureus [1] is 2.5 to 4.01 µM (≈ 1.56 to 2.5 µg/mL); with Staphylococcus aureus [2] it was 4.01 µM (≈ 2.5 µg/mL); against Staphylococcus aureus [3], 5.02 µM (≈ 3.13 µg/mL); against Staphylococcus aureus [4], 2.5 to 4.01 µM (≈ 1.56 to 2.5 µg/mL); against Staphylococcus aureus [5], 5.02 µM (≈ 3.13 µg/mL); against Staphylococcus aureus [6] it was 2.5 to 4.01 µM (≈ 1.56 to 2.5 µg/mL). For the same compound, the outcome with Escherichia coli was inactive.
With `CC(C)c1cc2c(cc1Br)[C@@]1(C)CCC[C@@](C)(C(=O)O)[C@@H]1C/C2=N\OCCCNC(=O)c1ccc(Cl)s1`, the MIC against Staphylococcus aureus [1] was 2.56 to 4.1 µM (≈ 1.56 to 2.5 µg/mL); against Staphylococcus aureus [2], 2.05 to 4.1 µM (≈ 1.25 to 2.5 µg/mL); with Staphylococcus aureus [3] it was 10.2 to 20.5 µM (≈ 6.25 to 12.5 µg/mL); in the assay with Staphylococcus aureus [4], 2.56 to 4.1 µM (≈ 1.56 to 2.5 µg/mL); against Staphylococcus aureus [5] it was 5.13 µM (≈ 3.13 µg/mL); against Staphylococcus aureus [6], 2.56 to 4.1 µM (≈ 1.56 to 2.5 µg/mL). Besides, the result in the assay with Escherichia coli was inactive.
For the compound `CC(C)c1cc2c(cc1Br)[C@@]1(C)CCC[C@@](C)(C(=O)O)[C@@H]1C/C2=N\OCCNC(=O)c1ccc(Cl)s1`, the MIC in the assay on Staphylococcus aureus [1] is 2.62 to 4.19 µM (≈ 1.56 to 2.5 µg/mL); against Staphylococcus aureus [2] it was 4.19 µM (≈ 2.5 µg/mL); in the assay on Staphylococcus aureus [3], 5.25 to 10.5 µM (≈ 3.13 to 6.25 µg/mL); with Staphylococcus aureus [4], 1.56 to 2.5 µM (≈ 0.93 to 1.49 µg/mL); against Staphylococcus aureus [5], 4.19 µM (≈ 2.5 µg/mL); in the assay with Staphylococcus aureus [6], 2.62 to 4.19 µM (≈ 1.56 to 2.5 µg/mL). Further, in the assay on Escherichia coli, the result was inactive.
As for `CC(C)c1cc2c(cc1Br)[C@@]1(C)CCC[C@@](C)(C(=O)O)[C@@H]1C/C2=N\OCCCNC(=O)Cc1cccc(C(F)(F)F)c1`, the MIC in the assay with Staphylococcus aureus [1] is 2.39 to 3.84 µM (≈ 1.56 to 2.5 µg/mL); with Staphylococcus aureus [2], 1.92 to 3.84 µM (≈ 1.25 to 2.5 µg/mL); in the assay with Staphylococcus aureus [3] it was over 19.2 µM; in the assay on Staphylococcus aureus [4] it was 2.39 to 3.84 µM (≈ 1.56 to 2.5 µg/mL); with Staphylococcus aureus [5] it was 3.84 to 4.8 µM (≈ 2.5 to 3.13 µg/mL); against Staphylococcus aureus [6] it was 1.92 to 2.39 µM (≈ 1.25 to 1.56 µg/mL). For the same compound, in the assay with Escherichia coli, the result was inactive.
For the compound `CN(C)[C@@H]1C(O)=C(C(N)=O)C(=O)[C@@]2(O)C(O)=C3C(=O)c4c(O)cccc4[C@@](C)(O)[C@H]3C[C@@H]12` [TETRACYCLINE], the MIC was under 7.04 µM in the assay with Staphylococcus aureus [1]; under 2.16 µM in the assay with Staphylococcus aureus [2]; over 56.2 µM with Staphylococcus aureus [3]; under 7.04 µM against Staphylococcus aureus [4]; under 7.04 µM in the assay on Staphylococcus aureus [5]; under 7.04 µM in the assay on Staphylococcus aureus [6].
As to `CC(C)c1cc2c(cc1Br)[C@@]1(C)CCC[C@@](C)(C(=O)O)[C@@H]1C/C2=N\OCCCNC(=O)Cc1ccc(C(F)(F)F)cc1`, the MIC is 2.39 to 3.84 µM (≈ 1.56 to 2.5 µg/mL) against Staphylococcus aureus [1]; 3.84 µM (≈ 2.5 µg/mL) against Staphylococcus aureus [2]; over 19.2 µM with Staphylococcus aureus [3]; 4.8 to 9.59 µM (≈ 3.13 to 6.25 µg/mL) in the assay on Staphylococcus aureus [4]; 4.8 to 9.59 µM (≈ 3.13 to 6.25 µg/mL) against Staphylococcus aureus [5]; 2.39 to 3.84 µM (≈ 1.56 to 2.5 µg/mL) in the assay on Staphylococcus aureus [6]. The result in the assay on Escherichia coli was inactive.
Take `CC(C)c1cc2c(cc1Br)[C@@]1(C)CCC[C@@](C)(C(=O)O)[C@@H]1C/C2=N\OCCCNC(=O)c1cc(Br)cs1`: the MIC was 2.38 to 3.82 µM (≈ 1.56 to 2.5 µg/mL) in the assay with Staphylococcus aureus [1]; 1.91 to 3.82 µM (≈ 1.25 to 2.5 µg/mL) in the assay with Staphylococcus aureus [2]; 4.78 to 9.55 µM (≈ 3.13 to 6.25 µg/mL) in the assay with Staphylococcus aureus [3]; 2.38 to 3.82 µM (≈ 1.56 to 2.5 µg/mL) with Staphylococcus aureus [4]; 4.78 µM (≈ 3.13 µg/mL) in the assay with Staphylococcus aureus [5]; 1.91 to 2.38 µM (≈ 1.25 to 1.56 µg/mL) in the assay on Staphylococcus aureus [6]. Moreover, the result with Escherichia coli was inactive.
As for `CC(C)c1cc2c(cc1Br)[C@@]1(C)CCC[C@@](C)(C(=O)O)[C@@H]1C/C2=N\OCCCNC(=O)c1ccc(C(F)(F)F)cc1`, the MIC in the assay on Staphylococcus aureus [1] was 2.45 to 3.92 µM (≈ 1.56 to 2.5 µg/mL); with Staphylococcus aureus [2], 1.96 to 3.92 µM (≈ 1.25 to 2.5 µg/mL); in the assay with Staphylococcus aureus [3], 9.8 to 19.6 µM (≈ 6.25 to 12.5 µg/mL); in the assay with Staphylococcus aureus [4], 2.45 to 3.92 µM (≈ 1.56 to 2.5 µg/mL); in the assay with Staphylococcus aureus [5] it was 4.91 µM (≈ 3.13 µg/mL); in the assay on Staphylococcus aureus [6] it was 1.96 to 2.45 µM (≈ 1.25 to 1.56 µg/mL). The outcome in the assay on Escherichia coli was inactive.
With `CC(C)c1cc2c(cc1Br)[C@@]1(C)CCC[C@@](C)(C(=O)O)[C@@H]1C/C2=N\OCCNC(=O)c1ccc(Br)s1`, the MIC in the assay with Staphylococcus aureus [1] was 2.44 to 3.9 µM (≈ 1.56 to 2.5 µg/mL); in the assay with Staphylococcus aureus [2], 3.9 µM (≈ 2.5 µg/mL); against Staphylococcus aureus [3] it was 4.89 to 9.76 µM (≈ 3.13 to 6.25 µg/mL); with Staphylococcus aureus [4], 2.44 to 3.9 µM (≈ 1.56 to 2.5 µg/mL); with Staphylococcus aureus [5], 4.89 µM (≈ 3.13 µg/mL); with Staphylococcus aureus [6], 2.44 to 3.9 µM (≈ 1.56 to 2.5 µg/mL). The outcome with Escherichia coli was inactive.
Take `CC(C)c1cc2c(cc1Br)[C@@]1(C)CCC[C@@](C)(C(=O)O)[C@@H]1C/C2=N\OCCNC(=O)c1cc2ccccc2s1`: the MIC is 2.55 to 4.09 µM (≈ 1.56 to 2.5 µg/mL) with Staphylococcus aureus [1]; 2.04 to 4.09 µM (≈ 1.25 to 2.5 µg/mL) in the assay with Staphylococcus aureus [2]; 4.09 to 5.12 µM (≈ 2.5 to 3.13 µg/mL) with Staphylococcus aureus [3]; 2.05 to 2.55 µM (≈ 1.25 to 1.56 µg/mL) against Staphylococcus aureus [4]; 2.55 to 4.09 µM (≈ 1.56 to 2.5 µg/mL) with Staphylococcus aureus [5]; 2.04 to 4.09 µM (≈ 1.25 to 2.5 µg/mL) with Staphylococcus aureus [6]. Besides, the result in the assay on Escherichia coli was inactive.
With `CC(C)c1cc2c(cc1Br)[C@@]1(C)CCC[C@@](C)(C(=O)O)[C@@H]1C/C2=N\OCCCNC(=O)c1cccc(C(F)(F)F)c1`, the MIC in the assay with Staphylococcus aureus [1] is 3.92 to 4.91 µM (≈ 2.5 to 3.13 µg/mL); against Staphylococcus aureus [2], 1.96 to 3.92 µM (≈ 1.25 to 2.5 µg/mL); against Staphylococcus aureus [3], over 19.6 µM; in the assay on Staphylococcus aureus [4], 3.92 to 4.91 µM (≈ 2.5 to 3.13 µg/mL); against Staphylococcus aureus [5], 4.91 µM (≈ 3.13 µg/mL); in the assay on Staphylococcus aureus [6], 4.91 µM (≈ 3.13 µg/mL). The outcome in the assay on Escherichia coli was inactive.
In the case of `CC(C)c1cc2c(cc1Br)[C@@]1(C)CCC[C@@](C)(C(=O)O)[C@@H]1C/C2=N\OCCCNC(=O)c1ccc(Br)s1`, the MIC against Staphylococcus aureus [1] was 2.38 to 3.82 µM (≈ 1.56 to 2.5 µg/mL); in the assay with Staphylococcus aureus [2], 1.91 to 3.82 µM (≈ 1.25 to 2.5 µg/mL); in the assay on Staphylococcus aureus [3], over 19.1 µM; against Staphylococcus aureus [4], 2.38 to 3.82 µM (≈ 1.56 to 2.5 µg/mL); with Staphylococcus aureus [5], 4.78 µM (≈ 3.13 µg/mL); against Staphylococcus aureus [6] it was 2.38 to 3.82 µM (≈ 1.56 to 2.5 µg/mL). Also, the result in the assay with Escherichia coli was inactive.
As for `CC(C)c1cc2c(cc1Br)[C@@]1(C)CCC[C@@](C)(C(=O)O)[C@@H]1C/C2=N\OCCCNC(=O)c1ccc[nH]1`, the MIC against Staphylococcus aureus [1] is 2.79 to 4.48 µM (≈ 1.56 to 2.5 µg/mL); against Staphylococcus aureus [2], 4.48 µM (≈ 2.5 µg/mL); against Staphylococcus aureus [3] it was 5.6 µM (≈ 3.13 µg/mL); with Staphylococcus aureus [4], 2.79 to 4.48 µM (≈ 1.56 to 2.5 µg/mL); against Staphylococcus aureus [5], 2.79 to 4.48 µM (≈ 1.56 to 2.5 µg/mL); against Staphylococcus aureus [6] it was 2.79 to 4.48 µM (≈ 1.56 to 2.5 µg/mL). The result with Escherichia coli was inactive.
Take `CC(C)c1cc2c(cc1Br)[C@@]1(C)CCC[C@@](C)(C(=O)O)[C@@H]1C/C2=N\OCCCNC(=O)c1cc2ccccc2s1`: the MIC in the assay on Staphylococcus aureus [1] was over 40 µM; against Staphylococcus aureus [2] it was 4 µM (≈ 2.5 µg/mL); in the assay with Staphylococcus aureus [3] it was over 40 µM; with Staphylococcus aureus [4], over 40 µM; against Staphylococcus aureus [5] it was over 40 µM; in the assay on Staphylococcus aureus [6], over 40 µM. Besides, the outcome with Escherichia coli was inactive.
